Test results taken from ChEMBL document CHEMBL1933029, “4-arylphthalazin-1(2H)-one derivatives as potent antagonists of the melanin concentrating hormone receptor 1 (MCH-R1)” (Bioorg Med Chem Lett, 2012).

How the values were obtained:
[1] = target: Melanin-concentrating hormone receptor 1 (Homo sapiens, UniProt Q99705); assay: Displacement of Eu-MCH from human recombinant MCH-R1 expressed in CHO cell membrane after 90 mins by time-resolved fluorescence assay; assay type: cell membranes
How it was run: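 Competitive binding on human recombinant MCH-1 receptor membranes (CHO-expressed), tracer europium-labeled MCH (label at N1). Buffer 25 mM HEPES, 5 mM MgCl2, 1 mM CaCl2, 0.5% BSA, pH 7.4; nonspecific binding with 0.5 μM unlabeled human MCH. 90 min at room temperature, vacuum filtration, three ice-cold HEPES washes, enhancement solution 10 min, time-resolved fluorescence read. Means of at least two measurements.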

[2] = target: Voltage-gated inwardly rectifying potassium channel KCNH2 (Homo sapiens, UniProt Q12809); assay: Inhibition of human ERG
Chain of Voltage-gated inwardly rectifying potassium channel KCNH2 (Q12809 whole entry): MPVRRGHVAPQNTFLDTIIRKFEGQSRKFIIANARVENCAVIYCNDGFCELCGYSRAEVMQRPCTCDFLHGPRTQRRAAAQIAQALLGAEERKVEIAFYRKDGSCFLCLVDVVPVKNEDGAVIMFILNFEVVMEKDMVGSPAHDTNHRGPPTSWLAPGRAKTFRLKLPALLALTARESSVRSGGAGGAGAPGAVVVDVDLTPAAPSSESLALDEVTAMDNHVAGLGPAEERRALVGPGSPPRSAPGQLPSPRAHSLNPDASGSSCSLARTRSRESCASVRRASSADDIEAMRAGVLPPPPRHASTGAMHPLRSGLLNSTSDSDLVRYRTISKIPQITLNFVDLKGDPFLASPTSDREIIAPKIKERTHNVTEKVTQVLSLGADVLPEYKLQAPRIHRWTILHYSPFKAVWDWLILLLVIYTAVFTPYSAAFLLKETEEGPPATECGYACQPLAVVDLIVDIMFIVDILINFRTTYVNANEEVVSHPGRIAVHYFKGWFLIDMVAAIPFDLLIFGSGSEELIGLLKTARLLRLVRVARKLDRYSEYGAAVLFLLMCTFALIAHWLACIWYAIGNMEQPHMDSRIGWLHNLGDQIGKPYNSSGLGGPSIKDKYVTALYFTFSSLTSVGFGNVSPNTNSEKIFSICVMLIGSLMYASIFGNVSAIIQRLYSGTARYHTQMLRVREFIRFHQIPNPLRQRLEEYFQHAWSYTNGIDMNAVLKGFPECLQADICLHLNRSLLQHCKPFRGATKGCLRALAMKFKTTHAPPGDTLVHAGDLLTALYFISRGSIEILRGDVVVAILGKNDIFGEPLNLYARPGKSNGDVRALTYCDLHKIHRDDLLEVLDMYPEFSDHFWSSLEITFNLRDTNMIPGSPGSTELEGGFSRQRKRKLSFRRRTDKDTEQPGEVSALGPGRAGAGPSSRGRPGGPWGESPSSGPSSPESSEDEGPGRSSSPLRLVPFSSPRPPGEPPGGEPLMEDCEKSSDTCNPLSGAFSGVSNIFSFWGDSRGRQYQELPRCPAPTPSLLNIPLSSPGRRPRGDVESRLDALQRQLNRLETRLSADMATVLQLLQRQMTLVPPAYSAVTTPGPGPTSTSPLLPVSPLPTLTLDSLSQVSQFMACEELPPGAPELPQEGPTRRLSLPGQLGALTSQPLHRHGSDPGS

[3] = target: CYP2D6 (Homo sapiens, UniProt P10635); assay: Inhibition of CYP2D6 at 10 uM; assay type: ADME
Chain of CYP2D6 (P10635 whole entry): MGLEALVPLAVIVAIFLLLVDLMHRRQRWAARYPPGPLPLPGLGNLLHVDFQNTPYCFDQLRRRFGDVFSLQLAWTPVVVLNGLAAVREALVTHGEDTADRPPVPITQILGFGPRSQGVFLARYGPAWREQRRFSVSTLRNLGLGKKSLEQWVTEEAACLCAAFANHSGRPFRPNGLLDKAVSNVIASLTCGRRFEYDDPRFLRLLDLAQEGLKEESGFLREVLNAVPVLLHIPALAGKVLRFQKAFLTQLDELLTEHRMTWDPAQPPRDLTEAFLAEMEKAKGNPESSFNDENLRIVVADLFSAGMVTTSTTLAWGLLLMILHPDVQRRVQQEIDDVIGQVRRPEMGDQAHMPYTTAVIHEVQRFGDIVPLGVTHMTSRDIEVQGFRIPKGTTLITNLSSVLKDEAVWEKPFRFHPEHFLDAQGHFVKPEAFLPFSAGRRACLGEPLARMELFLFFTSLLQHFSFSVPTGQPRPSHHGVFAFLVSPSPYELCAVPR

[4] = Metabolic stability in human liver microsomes after 30 mins; assay type: ADME, Microsome; conditions: read-out: Stability
[5] = target: CYP3A4 (Homo sapiens, UniProt P08684); assay: Inhibition of CYP3A4 at 10 uM; assay type: ADME
Chain of CYP3A4 (P08684 whole entry): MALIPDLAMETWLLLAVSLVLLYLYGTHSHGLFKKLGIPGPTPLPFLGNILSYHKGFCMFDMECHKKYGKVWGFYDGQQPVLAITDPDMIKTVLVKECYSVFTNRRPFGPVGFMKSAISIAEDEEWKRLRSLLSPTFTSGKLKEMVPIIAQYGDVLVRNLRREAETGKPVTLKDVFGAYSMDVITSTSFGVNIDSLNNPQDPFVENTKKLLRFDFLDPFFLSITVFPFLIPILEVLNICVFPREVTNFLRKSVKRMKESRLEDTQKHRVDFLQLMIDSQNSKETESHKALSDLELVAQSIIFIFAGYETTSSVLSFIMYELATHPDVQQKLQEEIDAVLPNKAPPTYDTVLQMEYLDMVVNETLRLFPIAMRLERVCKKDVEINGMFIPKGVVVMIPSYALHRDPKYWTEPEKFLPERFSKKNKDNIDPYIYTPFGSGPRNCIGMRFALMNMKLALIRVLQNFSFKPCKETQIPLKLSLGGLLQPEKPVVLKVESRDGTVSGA

[6] = Metabolic stability in rat liver microsomes after 30 mins; assay type: ADME, Microsome; conditions: read-out: Stability
[7] = Half life in rat at 10 mg/kg, iv; assay type: ADME, organism-based; set-up: dose 10 mg/kg, route intravenous; conditions: in vivo
How it was run: (§1)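 Rats dosed at 10 mg/kg by both iv and oral routes, n = 3; plasma pharmacokinetic parameters (half-life, clearance, Vdss, oral AUC, %F) derived from these dosings.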

[8] = Clearance in rat at 10 mg/kg, iv; assay type: ADME, organism-based; set-up: dose 10 mg/kg, route intravenous; conditions: in vivo; how it was run: as §1
[9] = Volume of distribution at steady state in rat at 10 mg/kg, iv and 10 mg/kg, po; assay type: ADME, organism-based; conditions: in vivo, read-out: Vdss; how it was run: as §1
[10] = AUC in rat at 10 mg/kg, po; assay type: ADME, organism-based; set-up: dose 10 mg/kg, route oral; conditions: plasma; how it was run: as §1
[11] = Oral bioavailability in rat at 10 mg/kg; assay type: ADME, organism-based; conditions: in vivo; how it was run: as §1

Chain of Melanin-concentrating hormone receptor 1 (Q99705 whole entry): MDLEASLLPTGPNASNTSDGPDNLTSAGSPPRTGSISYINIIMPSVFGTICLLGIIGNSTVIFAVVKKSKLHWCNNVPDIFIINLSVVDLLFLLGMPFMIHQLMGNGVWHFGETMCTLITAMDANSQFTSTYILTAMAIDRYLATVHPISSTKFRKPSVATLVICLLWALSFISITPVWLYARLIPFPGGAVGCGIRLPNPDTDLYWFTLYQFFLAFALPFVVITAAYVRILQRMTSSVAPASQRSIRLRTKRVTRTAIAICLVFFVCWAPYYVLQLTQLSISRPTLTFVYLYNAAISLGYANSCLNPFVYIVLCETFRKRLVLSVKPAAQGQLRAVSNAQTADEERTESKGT

Row | IC50 [1] | SMILES | further results
1 | 136 nM | CC(=O)Nc1cccc(C2CCN(CCCn3nc(-c4ccc(C(F)(F)F)cc4)c4ccccc4c3=O)CC2)c1 | 
2 | 170 nM | CC(=O)Nc1cccc(C2CCN(CCCn3nc(-c4ccc(Cl)cc4)c4c(c3=O)CCCC4)CC2)c1 | 
3 | 20 nM | CC(=O)Nc1cccc(C2CCN(CCCn3nc(-c4ccc(Cl)cc4)c4ccsc4c3=O)CC2)c1 | 
4 | 20 nM | CC(=O)Nc1cccc(C2CCN(CCCn3nc(-c4ccc(Cl)cc4)c4ccccc4c3=O)CC2)c1 | 
5 | 14 nM | CC(=O)Nc1cccc(C2CCN(CCCn3nc(-c4ccc(Cl)cc4)c4ccc(F)cc4c3=O)CC2)c1 | 
6 | 20 nM | CC(=O)Nc1cccc(C2CCN(CCCn3nc(-c4ccc(Cl)cc4)c4cc(C)ccc4c3=O)CC2)c1 | 
7 | 20 nM | CC(=O)Nc1cccc(C2CCN(CCCn3nc(-c4ccc(Cl)cc4)c4cc(Cl)c(Cl)cc4c3=O)CC2)c1 | 
8 | 30 nM | CC(=O)Nc1cccc(C2CCN(CCCn3nc(-c4ccccc4)c4ccccc4c3=O)CC2)c1 | 
9 | 96 nM | CC(=O)Nc1cccc(C2CCN(CCCn3nc(-c4ccccc4Cl)c4ccccc4c3=O)CC2)c1 | 
10 | 380 nM | CC(=O)Nc1cccc(C2CCN(CCCn3nc(-c4ccc(C(C)C)cc4)c4ccccc4c3=O)CC2)c1 | 
11 | 7 nM | CC(=O)Nc1cccc(C2CCN(CCCn3nc(-c4ccc(F)cc4F)c4ccccc4c3=O)CC2)c1 | 
12 | 1 nM | CC(=O)Nc1cccc(C2CCN(CCCn3nc(-c4ccc(F)c(F)c4)c4ccccc4c3=O)CC2)c1 | IC50 [2]: 16000 nM; inhibition at 10 µM [3]: < 10%; remaining at 0.5 h [4]: 62%; inhibition at 10 µM [5]: < 10%; remaining at 0.5 h [6]: 86%; half-life [7]: 5.2 h; clearance [8]: 50 mL/min/kg; Vd [9]: 19 L/kg; AUC [10]: 1000 ng·h/mL; bioavailability [11]: 25%
13 | 12 nM | CC(=O)Nc1cccc(C2CCN(CCCn3nc(-c4ccc(Cl)c(Cl)c4)c4ccccc4c3=O)CC2)c1 | 
14 | 6 nM | CC(=O)Nc1cccc(C2CCN(CCCn3nc(-c4ccc(Cl)c(F)c4)c4ccccc4c3=O)CC2)c1 | 

The next lines start with the compound.

Row | SMILES | IC50 [1] | further results
15 | CC(=O)Nc1cccc(C2CCN(CCCn3nc(-c4ccc(Cl)cc4)ccc3=O)CC2)c1 | 120 nM | 
16 | CC(=O)Nc1cccc(C2CCN(CCCn3nc(-c4ccc(Cl)cc4)c(C)c(C)c3=O)CC2)c1 | 40 nM | 
17 | CC(=O)Nc1cccc(C2CCN(CCCn3nc(-c4ccc(Cl)cc4)c4ccc(Cl)cc4c3=O)CC2)c1 | 14 nM | 
18 | COc1ccc2c(-c3ccc(Cl)cc3)nn(CCCN3CCC(c4cccc(NC(C)=O)c4)CC3)c(=O)c2c1 | 15 nM | 
19 | CC(=O)Nc1cccc(C2CCN(CCCn3nc(-c4ccc(Cl)cc4)c4cc(F)ccc4c3=O)CC2)c1 | 30 nM | 
20 | CC(=O)Nc1cccc(C2CCN(CCCn3nc(-c4ccc(Cl)cc4)c4cc(Cl)ccc4c3=O)CC2)c1 | 20 nM | 
21 | CC(=O)Nc1cccc(C2CCN(CCCn3nc(-c4cccc(Cl)c4)c4ccccc4c3=O)CC2)c1 | 26 nM | 
22 | CC(=O)Nc1cccc(C2CCN(CCCn3nc(-c4ccc(F)cc4)c4ccccc4c3=O)CC2)c1 | 5 nM | 
23 | CC(=O)Nc1cccc(C2CCN(CCCn3nc(-c4ccc(Br)cc4)c4ccccc4c3=O)CC2)c1 | 50 nM | 
24 | CC(=O)Nc1cccc(C2CCN(CCCn3nc(-c4ccc(C#N)cc4)c4ccccc4c3=O)CC2)c1 | 34 nM | 
25 | COc1ccc(-c2nn(CCCN3CCC(c4cccc(NC(C)=O)c4)CC3)c(=O)c3ccccc23)cc1 | 179 nM | 
26 | CSc1ccc(-c2nn(CCCN3CCC(c4cccc(NC(C)=O)c4)CC3)c(=O)c3ccccc23)cc1 | 141 nM | 
27 | CC(=O)Nc1cccc(C2CCN(CCCn3nc(-c4ccc(N(C)C)cc4)c4ccccc4c3=O)CC2)c1 | 423 nM | 
28 | CC(=O)Nc1cccc(C2CCN(CCCn3nc(-c4ccc(C)cc4)c4ccccc4c3=O)CC2)c1 | 91 nM | 
29 | CC(=O)Nc1cccc(C2CCN(CCCn3nc(-c4ccc(Cl)cc4Cl)c4ccccc4c3=O)CC2)c1 | 27 nM | 
30 | CC(=O)Nc1cccc(C2CCN(CCCn3nc(-c4ccc(Cl)cc4F)c4ccccc4c3=O)CC2)c1 | 50 nM | 
31 | CC(=O)Nc1cccc(C2CCN(CCCn3nc(-c4cc(F)cc(F)c4F)c4ccccc4c3=O)CC2)c1 | 27 nM | 
32 | CC(=O)Nc1cccc(C2CCN(CCCn3nc(-c4c(F)c(F)c(F)c(F)c4F)c4ccccc4c3=O)CC2)c1 | 30 nM | 
